Laboratory results as given in ChEMBL document CHEMBL4689842, “EUbOPEN Chemogenomics Library wave 1” (2021).

Test system: U2OS
Experiment: Multiplex assay against U2OS
Assay type: toxicity, cell-based
Settings: human
In short: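 Cells were classed with CellPathfinder machine-learning gating, first as Hoechst high-intensity objects or normal cells, then (normal cells) as healthy, pyknosed or fragmented nuclei, and finally (pyknosed cells) as mitotic or apoptotic. Staining of live cells at seeding used Hoechst33342, BioTracker Green Microtubule Cytoskeleton Dye, MitoTracker Red and Annexin V Alexa Fluor 680, with imaging on a CQ1 microscope at 37°C and 5% CO2 after compound addition. Tubulin, mitochondrial-mass and membrane-permeability phenotypes are per cents of healthy-nucleus cells.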

[1] = 12 h, 1 µM, compound concentration 1 uM, replicate 1
[2] = 12 h, 1 µM, compound concentration 1 uM, replicate 2
[3] = 12 h, 10 µM, compound concentration 10 uM, replicate 1
[4] = 12 h, 10 µM, compound concentration 10 uM, replicate 2
[5] = 24 h, 1 µM, compound concentration 1 uM, replicate 1
[6] = 24 h, 1 µM, compound concentration 1 uM, replicate 2
[7] = 24 h, 10 µM, compound concentration 10 uM, replicate 1
[8] = 24 h, 10 µM, compound concentration 10 uM, replicate 2
[9] = 48 h, 1 µM, compound concentration 1 uM, replicate 1
[10] = 48 h, 1 µM, compound concentration 1 uM, replicate 2
[11] = 48 h, 10 µM, compound concentration 10 uM, replicate 1
[12] = 48 h, 10 µM, compound concentration 10 uM, replicate 2

For C=CC(=O)Nc1cccc(Sc2nc(Nc3ccc(N4CCN(C)CC4)cc3)ncc2Cl)c1, the “Population Apoptotic (%)” value [1] was 99%, the “Population Fragmented Nuclei (%)” value [1] was 5% and the “Population Healthy Nuclei (%)” value [1] was 3%. For the same compound, the “Population Hoechst High Intensity Objects (%)” value [1] was 10%, the “Population Membrane Permeable-Phenotype (%)” value [1] was 100% and the “Population Mitochondria Different-Phenotype (%)” value [1] was 100%. For the same compound, the “Population Mitotic Cells (%)” value [1] was 0%, the “Population Normal (%)” value [1] was 89% and the “Population Pyknosed Nuclei (%)” value [1] was 91%. The “Population Tubulin-Different-Phenotype (%)” value [1] was 100%, the “Total Cell Count” value [1] was 197 and the “Population Apoptotic (%)” value [2] was 95%. The “Population Fragmented Nuclei (%)” value [2] was 16%, the “Population Healthy Nuclei (%)” value [2] was 11% and the “Population Hoechst High Intensity Objects (%)” value [2] was 14%. The “Population Mitotic Cells (%)” value [2] was 5%, the “Population Normal (%)” value [2] was 85% and the “Population Pyknosed Nuclei (%)” value [2] was 71%. The “Total Cell Count” value [2] was 119, the “Population Apoptotic (%)” value [3] was 28% and the “Population Fragmented Nuclei (%)” value [3] was 5%. For the same compound, the “Population Healthy Nuclei (%)” value [3] was 83%, the “Population Hoechst High Intensity Objects (%)” value [3] was 1% and the “Population Membrane Permeable-Phenotype (%)” value [3] was 32%. The “Population Mitochondria Different-Phenotype (%)” value [3] was 11%, the “Population Mitotic Cells (%)” value [3] was 71% and the “Population Normal (%)” value [3] was 98%. The “Population Pyknosed Nuclei (%)” value [3] was 10%, the “Population Tubulin-Different-Phenotype (%)” value [3] was 25% and the “Total Cell Count” value [3] was 175. For the same compound, the “Population Apoptotic (%)” value [4] was 44%, the “Population Fragmented Nuclei (%)” value [4] was 8% and the “Population Healthy Nuclei (%)” value [4] was 82%. For the same compound, the “Population Hoechst High Intensity Objects (%)” value [4] was 14%, the “Population Membrane Permeable-Phenotype (%)” value [4] was 25% and the “Population Mitochondria Different-Phenotype (%)” value [4] was 10%. The “Population Mitotic Cells (%)” value [4] was 55%, the “Population Normal (%)” value [4] was 85% and the “Population Pyknosed Nuclei (%)” value [4] was 8%. The “Population Tubulin-Different-Phenotype (%)” value [4] was 33%, the “Total Cell Count” value [4] was 115 and the “Population Apoptotic (%)” value [5] was 96%. For the same compound, the “Population Fragmented Nuclei (%)” value [5] was 10%, the “Population Hoechst High Intensity Objects (%)” value [5] was 7% and the “Population Mitochondria Different-Phenotype (%)” value [5] was 96%. For the same compound, the “Population Mitotic Cells (%)” value [5] was 3%, the “Population Normal (%)” value [5] was 92% and the “Population Pyknosed Nuclei (%)” value [5] was 50%. The “Total Cell Count” value [5] was 237, the “Population Apoptotic (%)” value [6] was 100% and the “Population Fragmented Nuclei (%)” value [6] was 21%. The “Population Healthy Nuclei (%)” value [6] was 38%, the “Population Hoechst High Intensity Objects (%)” value [6] was 15% and the “Population Membrane Permeable-Phenotype (%)” value [6] was 100%. The “Population Mitochondria Different-Phenotype (%)” value [6] was 100%, the “Population Mitotic Cells (%)” value [6] was 0% and the “Population Normal (%)” value [6] was 84%. For the same compound, the “Population Pyknosed Nuclei (%)” value [6] was 40%, the “Population Tubulin-Different-Phenotype (%)” value [6] was 100% and the “Total Cell Count” value [6] was 127. For the same compound, the “Population Apoptotic (%)” value [7] was 42%, the “Population Fragmented Nuclei (%)” value [7] was 6% and the “Population Healthy Nuclei (%)” value [7] was 82%. For the same compound, the “Population Hoechst High Intensity Objects (%)” value [7] was 1%, the “Population Membrane Permeable-Phenotype (%)” value [7] was 24% and the “Population Mitochondria Different-Phenotype (%)” value [7] was 13%. The “Population Mitotic Cells (%)” value [7] was 57%, the “Population Normal (%)” value [7] was 98% and the “Population Pyknosed Nuclei (%)” value [7] was 11%. The “Population Tubulin-Different-Phenotype (%)” value [7] was 18%, the “Total Cell Count” value [7] was 158 and the “Population Apoptotic (%)” value [8] was 72%. The “Population Fragmented Nuclei (%)” value [8] was 7%, the “Population Hoechst High Intensity Objects (%)” value [8] was 12% and the “Population Membrane Permeable-Phenotype (%)” value [8] was 23%. For the same compound, the “Population Mitochondria Different-Phenotype (%)” value [8] was 15%, the “Population Mitotic Cells (%)” value [8] was 27% and the “Population Normal (%)” value [8] was 87%. For the same compound, the “Population Pyknosed Nuclei (%)” value [8] was 9%, the “Population Tubulin-Different-Phenotype (%)” value [8] was 22% and the “Total Cell Count” value [8] was 103.
For CNC(=O)Nc1ccc(-c2nc(N3CC4CCC(C3)O4)c3cnn(C4CCC5(CC4)OCCO5)c3n2)cc1, the “Population Apoptotic (%)” value [1] was 22%, the “Population Fragmented Nuclei (%)” value [1] was 24% and the “Population Healthy Nuclei (%)” value [1] was 59%. For the same compound, the “Population Hoechst High Intensity Objects (%)” value [1] was 13%, the “Population Membrane Permeable-Phenotype (%)” value [1] was 5% and the “Population Mitochondria Different-Phenotype (%)” value [1] was 11%. For the same compound, the “Population Mitotic Cells (%)” value [1] was 77%, the “Population Normal (%)” value [1] was 86% and the “Population Pyknosed Nuclei (%)” value [1] was 15%. The “Population Tubulin-Different-Phenotype (%)” value [1] was 26%, the “Total Cell Count” value [1] was 90 and the “Population Apoptotic (%)” value [2] was 0%. The “Population Fragmented Nuclei (%)” value [2] was 28%, the “Population Healthy Nuclei (%)” value [2] was 55% and the “Population Hoechst High Intensity Objects (%)” value [2] was 10%. For the same compound, the “Population Mitochondria Different-Phenotype (%)” value [2] was 13%, the “Population Mitotic Cells (%)” value [2] was 100% and the “Population Normal (%)” value [2] was 89%. The “Population Pyknosed Nuclei (%)” value [2] was 16%, the “Population Tubulin-Different-Phenotype (%)” value [2] was 18% and the “Total Cell Count” value [2] was 54. For the same compound, the “Population Apoptotic (%)” value [3] was 40%, the “Population Fragmented Nuclei (%)” value [3] was 26% and the “Population Healthy Nuclei (%)” value [3] was 31%. The “Population Hoechst High Intensity Objects (%)” value [3] was 13%, the “Population Membrane Permeable-Phenotype (%)” value [3] was 11% and the “Population Mitochondria Different-Phenotype (%)” value [3] was 88%. For the same compound, the “Population Mitotic Cells (%)” value [3] was 59%, the “Population Normal (%)” value [3] was 87% and the “Population Pyknosed Nuclei (%)” value [3] was 42%. The “Population Tubulin-Different-Phenotype (%)” value [3] was 96%, the “Total Cell Count” value [3] was 66 and the “Population Apoptotic (%)” value [4] was 25%. The “Population Fragmented Nuclei (%)” value [4] was 13%, the “Population Healthy Nuclei (%)” value [4] was 54% and the “Population Hoechst High Intensity Objects (%)” value [4] was 6%. The “Population Membrane Permeable-Phenotype (%)” value [4] was 36%, the “Population Mitochondria Different-Phenotype (%)” value [4] was 75% and the “Population Mitotic Cells (%)” value [4] was 75%. For the same compound, the “Population Normal (%)” value [4] was 93%, the “Population Pyknosed Nuclei (%)” value [4] was 32% and the “Total Cell Count” value [4] was 107. For the same compound, the “Population Apoptotic (%)” value [5] was 30%, the “Population Fragmented Nuclei (%)” value [5] was 28% and the “Population Healthy Nuclei (%)” value [5] was 52%. For the same compound, the “Population Hoechst High Intensity Objects (%)” value [5] was 19%, the “Population Membrane Permeable-Phenotype (%)” value [5] was 0% and the “Population Mitochondria Different-Phenotype (%)” value [5] was 14%. For the same compound, the “Population Mitotic Cells (%)” value [5] was 70%, the “Population Normal (%)” value [5] was 80% and the “Population Pyknosed Nuclei (%)” value [5] was 18%. For the same compound, the “Population Tubulin-Different-Phenotype (%)” value [5] was 14%, the “Total Cell Count” value [5] was 98 and the “Population Apoptotic (%)” value [6] was 25%. For the same compound, the “Population Fragmented Nuclei (%)” value [6] was 19%, the “Population Healthy Nuclei (%)” value [6] was 64% and the “Population Hoechst High Intensity Objects (%)” value [6] was 18%. For the same compound, the “Population Membrane Permeable-Phenotype (%)” value [6] was 8%, the “Population Mitochondria Different-Phenotype (%)” value [6] was 6% and the “Population Mitotic Cells (%)” value [6] was 75%. The “Population Normal (%)” value [6] was 81%, the “Population Pyknosed Nuclei (%)” value [6] was 16% and the “Population Tubulin-Different-Phenotype (%)” value [6] was 23%. For the same compound, the “Total Cell Count” value [6] was 55, the “Population Apoptotic (%)” value [7] was 51% and the “Population Fragmented Nuclei (%)” value [7] was 25%. For the same compound, the “Population Healthy Nuclei (%)” value [7] was 35%, the “Population Hoechst High Intensity Objects (%)” value [7] was 10% and the “Population Membrane Permeable-Phenotype (%)” value [7] was 10%. The “Population Mitochondria Different-Phenotype (%)” value [7] was 89%, the “Population Mitotic Cells (%)” value [7] was 48% and the “Population Normal (%)” value [7] was 90%. The “Population Pyknosed Nuclei (%)” value [7] was 38%, the “Population Tubulin-Different-Phenotype (%)” value [7] was 93% and the “Total Cell Count” value [7] was 66. The “Population Apoptotic (%)” value [8] was 41%, the “Population Fragmented Nuclei (%)” value [8] was 8% and the “Population Healthy Nuclei (%)” value [8] was 42%. The “Population Hoechst High Intensity Objects (%)” value [8] was 6%, the “Population Membrane Permeable-Phenotype (%)” value [8] was 44% and the “Population Mitochondria Different-Phenotype (%)” value [8] was 84%. For the same compound, the “Population Mitotic Cells (%)” value [8] was 58%, the “Population Normal (%)” value [8] was 93% and the “Population Pyknosed Nuclei (%)” value [8] was 49%. For the same compound, the “Population Tubulin-Different-Phenotype (%)” value [8] was 96%, the “Total Cell Count” value [8] was 90 and the “Population Apoptotic (%)” value [9] was 50%. The “Population Fragmented Nuclei (%)” value [9] was 39%, the “Population Healthy Nuclei (%)” value [9] was 49% and the “Population Hoechst High Intensity Objects (%)” value [9] was 18%. The “Population Membrane Permeable-Phenotype (%)” value [9] was 3%, the “Population Mitochondria Different-Phenotype (%)” value [9] was 7% and the “Population Mitotic Cells (%)” value [9] was 50%. For the same compound, the “Population Normal (%)” value [9] was 81%, the “Population Pyknosed Nuclei (%)” value [9] was 11% and the “Population Tubulin-Different-Phenotype (%)” value [9] was 19%. For the same compound, the “Total Cell Count” value [9] was 93, the “Population Apoptotic (%)” value [10] was 36% and the “Population Fragmented Nuclei (%)” value [10] was 14%. For the same compound, the “Population Healthy Nuclei (%)” value [10] was 55%, the “Population Hoechst High Intensity Objects (%)” value [10] was 14% and the “Population Membrane Permeable-Phenotype (%)” value [10] was 5%. For the same compound, the “Population Mitochondria Different-Phenotype (%)” value [10] was 14%, the “Population Mitotic Cells (%)” value [10] was 63% and the “Population Normal (%)” value [10] was 85%. The “Population Pyknosed Nuclei (%)” value [10] was 30%, the “Population Tubulin-Different-Phenotype (%)” value [10] was 37% and the “Total Cell Count” value [10] was 56. For the same compound, the “Population Apoptotic (%)” value [11] was 64%, the “Population Fragmented Nuclei (%)” value [11] was 29% and the “Population Healthy Nuclei (%)” value [11] was 23%. The “Population Hoechst High Intensity Objects (%)” value [11] was 12%, the “Population Membrane Permeable-Phenotype (%)” value [11] was 26% and the “Population Mitochondria Different-Phenotype (%)” value [11] was 94%. For the same compound, the “Population Mitotic Cells (%)” value [11] was 35%, the “Population Normal (%)” value [11] was 87% and the “Population Pyknosed Nuclei (%)” value [11] was 47%. For the same compound, the “Population Tubulin-Different-Phenotype (%)” value [11] was 94%, the “Total Cell Count” value [11] was 65 and the “Population Apoptotic (%)” value [12] was 43%. The “Population Fragmented Nuclei (%)” value [12] was 11%, the “Population Healthy Nuclei (%)” value [12] was 29% and the “Population Hoechst High Intensity Objects (%)” value [12] was 16%. For the same compound, the “Population Membrane Permeable-Phenotype (%)” value [12] was 40%, the “Population Mitochondria Different-Phenotype (%)” value [12] was 80% and the “Population Mitotic Cells (%)” value [12] was 56%. The “Population Normal (%)” value [12] was 83%, the “Population Pyknosed Nuclei (%)” value [12] was 58% and the “Population Tubulin-Different-Phenotype (%)” value [12] was 93%. The “Total Cell Count” value [12] was 74.
